Data published in ChEMBL document CHEMBL4000168, “Carthorquinosides A and B, Quinochalcone C-Glycosides with Diverse Dimeric Skeletons from Carthamus tinctorius” (J Nat Prod, 2016).
One block for each compound: values may come before it. The source made the active and inactive calls. The rule behind the calls is not given here.

Assays:
[1] = system: HUVEC; test: Antiinflammatory activity in HUVEC assessed as downregulation of LPS-induced IL6 mRNA expression at 0.8 to 100 uM by qRT-PCR method; assay type: functional, cell-based; conditions: Homo sapiens
Method in brief: (§1)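 HUVEC cells grown in DMEM with 10% FBS, streptomycin and penicillin, at 37 °C in humidified 5% CO2. Drug groups received 0.8, 4, 20 or 100 μM drug plus 10 μg/mL LPS. Model group got medium plus LPS, controls got medium only, n = 3 per group. Cells harvested after varying times for cytokine mRNA measurement. Mean ± SD of three independent experiments.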

[2] = system: HUVEC; test: Antiinflammatory activity in HUVEC assessed as downregulation of LPS-induced IL1 mRNA expression at 0.8 to 100 uM by qRT-PCR method; assay type: functional, cell-based; conditions: Homo sapiens; method in brief: as §1
[3] = system: HUVEC; test: Antiinflammatory activity in LPS stimulated HUVEC assessed as upregulation of IL10 mRNA expression at 0.8 to 100 uM by qRT-PCR method; assay type: functional, cell-based; conditions: Homo sapiens; method in brief: as §1
[4] = system: HUVEC; test: Antiinflammatory activity in HUVEC assessed as downregulation of LPS-induced IFN-gamma mRNA expression at 0.8 to 100 uM by qRT-PCR method; assay type: functional, cell-based; conditions: Homo sapiens; method in brief: as §1
[5] = species: Bos taurus; test: Inhibition of calf thymus topoisomerase 1 assessed as decrease in relaxation of supercoiled pBR322 DNA at 100 uM after 30 mins by agarose gel electrophoresis
Method in brief: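 Calf-thymus topoisomerase I relaxation of negatively supercoiled pBR322. Supercoiled and relaxed DNA bands resolved. Test concentration 100 μM. Hydroxycamptothecine served as positive control.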

[6] = system: HeLa; test: Cytotoxicity against human HeLa cells after 72 hrs by MTT assay
[7] = system: HepG2; test: Cytotoxicity against human HepG2 cells after 72 hrs by MTT assay; conditions: HepG2, 72 h
[8] = system: A549; test: Cytotoxicity against human A549 cells after 72 hrs by MTT assay; conditions: A549, 72 h
[9] = system: K562; test: Cytotoxicity against human K562 cells after 72 hrs by MTT assay; conditions: K562, 72 h
[10] = system: HCT-116; test: Cytotoxicity against human HCT116 cells after 72 hrs by MTT assay; conditions: HCT-116, 72 h

inhibition [5]: Active
SMILES: O=C(/C=C/c1ccc(O)cc1)C1=C(O)C(C2C3=C(O)[C@@](O)(C4O[C@H](CO)[C@@H](O)[C@H](O)[C@H]4O)C(=O)C(C(=O)/C=C/c4ccc(O)cc4)=C3O[C@@H]2[C@@H](O)[C@H](O)[C@H](O)CO)=C(O)[C@@](O)(C2O[C@H](CO)[C@@H](O)[C@H](O)[C@H]2O)C1=O (stereo partly drawn)
Activity [1]: Dose-dependent effect
Activity [2]: Dose-dependent effect
Activity [3]: Dose-dependent effect
Activity [4]: Dose-dependent effect

SMILES: O=C(/C=C/c1ccc(O)cc1)C1=C(O)C(Cc2c(O)c(O[C@@H]3O[C@H](CO)[C@@H](O)[C@H](O)[C@H]3O)c(O)c3c(=O)c(O[C@@H]4O[C@H](CO)[C@@H](O)[C@H](O)[C@H]4O)c(-c4ccc(O)cc4)oc23)=C(O)[C@@](O)(C2O[C@H](CO)[C@@H](O)[C@H](O)[C@H]2O)C1=O (stereo partly drawn)
Activity [1]: Active
Activity [2]: Active
Activity [3]: Dose-dependent effect

SMILES: CC(=O)O[C@H]1C(=O)[C@@]2(C)[C@H]([C@H](OC(=O)c3ccccc3)[C@]3(O)C[C@H](OC(=O)[C@H](O)[C@@H](NC(=O)c4ccccc4)c4ccccc4)C(C)=C1C3(C)C)[C@]1(OC(C)=O)CO[C@@H]1C[C@@H]2O [PACLITAXEL]
IC50 [6]: 1.7 µM
IC50 [7]: 6.7 µM
IC50 [8]: 5.5 µM
IC50 [9]: 2.7 µM
IC50 [10]: 3.3 µM
